# Results reported in ChEMBL document CHEMBL2163274, “Heterocyclic methylsulfone hydroxamic acid LpxC inhibitors as Gram-negative antibacterial agents” (Bioorg Med Chem Lett, 2012).
# Tested on: not listed separately
# Test: Fraction unbound in human plasma
# Format: ADME, cell-free
# Details: not given
row,SMILES,fraction unbound
1,COc1ccc(-c2cc(CC[C@](C)(C(=O)NO)S(C)(=O)=O)on2)c(F)c1,0.072
2,C[C@@](CCc1cc(-c2ccccc2)on1)(C(=O)NO)S(C)(=O)=O,0.016
3,C[C@@](CCn1cc(-c2ccccc2)cn1)(C(=O)NO)S(C)(=O)=O,0.048
4,C[C@@](CCc1cc(-c2ccccc2)no1)(C(=O)NO)S(C)(=O)=O,0.013
5,COc1ccc(-c2cn(CC[C@](C)(C(=O)NO)S(C)(=O)=O)nn2)c(F)c1,0.085

# Target: T1, UDP-3-O-acyl-N-acetylglucosamine deacetylase (Pseudomonas aeruginosa, UniProt B5ATN6)
# T1 sequence (B5ATN6 whole entry): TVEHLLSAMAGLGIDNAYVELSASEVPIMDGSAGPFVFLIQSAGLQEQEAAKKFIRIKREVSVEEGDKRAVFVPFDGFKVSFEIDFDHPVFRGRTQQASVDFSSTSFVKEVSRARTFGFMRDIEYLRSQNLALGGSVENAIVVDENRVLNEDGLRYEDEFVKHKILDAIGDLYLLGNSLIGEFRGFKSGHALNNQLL
# Test: Inhibition of Pseudomonas aeruginosa LpxC
# Details: not given
row,SMILES,IC50
1,C[C@@](CCn1cc(-c2cccc(Cl)c2Cl)nn1)(C(=O)NO)S(C)(=O)=O,1.95 nM
2,COc1ccc(-c2cn(CC[C@](C)(C(=O)NO)S(C)(=O)=O)nn2)c(Cl)c1,4.71 nM
3,COc1ccc(-c2cc(CC[C@](C)(C(=O)NO)S(C)(=O)=O)on2)c(F)c1,4.4 nM
4,C[C@@](CCc1cc(-c2ccccc2)on1)(C(=O)NO)S(C)(=O)=O,0.511 nM
5,C[C@@](CCn1cc(-c2ccccc2)cn1)(C(=O)NO)S(C)(=O)=O,1.61 nM
6,C[C@@](CCc1cc(-c2ccccc2)no1)(C(=O)NO)S(C)(=O)=O,3.02 nM
7,COc1ccc(-c2cn(CC[C@](C)(C(=O)NO)S(C)(=O)=O)nn2)c(F)c1,1.2 nM

# Tested on: Klebsiella pneumoniae
# Test: Antibacterial activity against Klebsiella pneumoniae
# Format: functional
# Details: not given
row,SMILES,MIC90
1,COc1ccc(-c2cc(CC[C@](C)(C(=O)NO)S(C)(=O)=O)on2)c(F)c1,8 µg/mL
2,C[C@@](CCc1cc(-c2ccccc2)on1)(C(=O)NO)S(C)(=O)=O,32 µg/mL
3,C[C@@](CCn1cc(-c2ccccc2)cn1)(C(=O)NO)S(C)(=O)=O,> 64 µg/mL
4,C[C@@](CCc1cc(-c2ccccc2)no1)(C(=O)NO)S(C)(=O)=O,4 µg/mL
5,COc1ccc(-c2cn(CC[C@](C)(C(=O)NO)S(C)(=O)=O)nn2)c(F)c1,> 32 µg/mL

# Tested on: Pseudomonas aeruginosa
# Test: Antibacterial activity against multi efflux pump knock out Pseudomonas aeruginosa PA3919
# Format: functional
# Details: not given
# In short: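 MIC in µg/ml against P. aeruginosa PA-3919, which lacks multiple efflux pumps. The strain is used to tell whether a compound is a substrate of these pumps.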
row,SMILES,MIC
1,C[C@@](CCn1cc(-c2cccc(Cl)c2Cl)nn1)(C(=O)NO)S(C)(=O)=O,< 0.06 µg/mL
2,COc1ccc(-c2cn(CC[C@](C)(C(=O)NO)S(C)(=O)=O)nn2)c(Cl)c1,0.125 µg/mL
3,COc1ccc(-c2cc(CC[C@](C)(C(=O)NO)S(C)(=O)=O)on2)c(F)c1,< 0.06 µg/mL
4,C[C@@](CCc1cc(-c2ccccc2)on1)(C(=O)NO)S(C)(=O)=O,< 0.06 µg/mL
5,C[C@@](CCn1cc(-c2ccccc2)cn1)(C(=O)NO)S(C)(=O)=O,0.015 µg/mL
6,C[C@@](CCc1cc(-c2ccccc2)no1)(C(=O)NO)S(C)(=O)=O,< 0.06 µg/mL
7,COc1ccc(-c2cn(CC[C@](C)(C(=O)NO)S(C)(=O)=O)nn2)c(F)c1,0.06 µg/mL

# Tested on: Pseudomonas aeruginosa
# Test: Antibacterial activity against Pseudomonas aeruginosa PAO1
# Format: functional
# Details: not given
# In short: (§1)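 MIC in µg/ml against P. aeruginosa strains with fully functioning efflux pumps. PAO1 is wild type and efflux pump competent.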
row,SMILES,MIC
1,C[C@@](CCn1cc(-c2cccc(Cl)c2Cl)nn1)(C(=O)NO)S(C)(=O)=O,2 µg/mL
2,COc1ccc(-c2cn(CC[C@](C)(C(=O)NO)S(C)(=O)=O)nn2)c(Cl)c1,8 µg/mL
3,COc1ccc(-c2cc(CC[C@](C)(C(=O)NO)S(C)(=O)=O)on2)c(F)c1,1 µg/mL
4,C[C@@](CCc1cc(-c2ccccc2)on1)(C(=O)NO)S(C)(=O)=O,0.5 µg/mL
5,C[C@@](CCn1cc(-c2ccccc2)cn1)(C(=O)NO)S(C)(=O)=O,0.5 µg/mL
6,C[C@@](CCc1cc(-c2ccccc2)no1)(C(=O)NO)S(C)(=O)=O,0.5 µg/mL
7,COc1ccc(-c2cn(CC[C@](C)(C(=O)NO)S(C)(=O)=O)nn2)c(F)c1,2 µg/mL

# Tested on: not listed separately
# Test: Lipophilicity, log D of the compound at pH 7.4
# Format: physicochemical
# Details: buffer
row,SMILES,logD
1,COc1ccc(-c2cc(CC[C@](C)(C(=O)NO)S(C)(=O)=O)on2)c(F)c1,1.23
2,C[C@@](CCc1cc(-c2ccccc2)on1)(C(=O)NO)S(C)(=O)=O,1.31
3,C[C@@](CCn1cc(-c2ccccc2)cn1)(C(=O)NO)S(C)(=O)=O,1.04
4,C[C@@](CCc1cc(-c2ccccc2)no1)(C(=O)NO)S(C)(=O)=O,0.99
5,COc1ccc(-c2cn(CC[C@](C)(C(=O)NO)S(C)(=O)=O)nn2)c(F)c1,1.36

# Tested on: Escherichia coli
# Test: Antibacterial activity against Escherichia coli
# Format: functional
# Details: not given
row,SMILES,MIC90
1,COc1ccc(-c2cc(CC[C@](C)(C(=O)NO)S(C)(=O)=O)on2)c(F)c1,4 µg/mL
2,C[C@@](CCc1cc(-c2ccccc2)on1)(C(=O)NO)S(C)(=O)=O,4 µg/mL
3,C[C@@](CCn1cc(-c2ccccc2)cn1)(C(=O)NO)S(C)(=O)=O,32 µg/mL
4,C[C@@](CCc1cc(-c2ccccc2)no1)(C(=O)NO)S(C)(=O)=O,1 µg/mL
5,COc1ccc(-c2cn(CC[C@](C)(C(=O)NO)S(C)(=O)=O)nn2)c(F)c1,16 µg/mL

# Tested on: Pseudomonas aeruginosa
# Test: Antibacterial activity against Pseudomonas aeruginosa PA7
# Format: functional
# Details: not given
# In short: as §1
row,SMILES,MIC
1,C[C@@](CCn1cc(-c2cccc(Cl)c2Cl)nn1)(C(=O)NO)S(C)(=O)=O,4 µg/mL
2,COc1ccc(-c2cn(CC[C@](C)(C(=O)NO)S(C)(=O)=O)nn2)c(Cl)c1,8 µg/mL
3,COc1ccc(-c2cc(CC[C@](C)(C(=O)NO)S(C)(=O)=O)on2)c(F)c1,2 µg/mL
4,C[C@@](CCc1cc(-c2ccccc2)on1)(C(=O)NO)S(C)(=O)=O,0.5 µg/mL
5,C[C@@](CCn1cc(-c2ccccc2)cn1)(C(=O)NO)S(C)(=O)=O,1 µg/mL
6,C[C@@](CCc1cc(-c2ccccc2)no1)(C(=O)NO)S(C)(=O)=O,1 µg/mL
7,COc1ccc(-c2cn(CC[C@](C)(C(=O)NO)S(C)(=O)=O)nn2)c(F)c1,2 µg/mL

# Tested on: Pseudomonas aeruginosa
# Test: Antibacterial activity against quinolone-resistant Pseudomonas aeruginosa PA3060
# Format: functional
# Details: not given
# In short: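 MIC (µg/ml) against quinolone-resistant P. aeruginosa PA-3060, run alongside efflux-competent strains PAO1 and PA-7 and the multi-efflux-pump knockout PA-3919. Some analogs were tested as racemates.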
row,SMILES,MIC
1,C[C@@](CCn1cc(-c2cccc(Cl)c2Cl)nn1)(C(=O)NO)S(C)(=O)=O,4 µg/mL
2,COc1ccc(-c2cn(CC[C@](C)(C(=O)NO)S(C)(=O)=O)nn2)c(Cl)c1,8 µg/mL
3,COc1ccc(-c2cc(CC[C@](C)(C(=O)NO)S(C)(=O)=O)on2)c(F)c1,2 µg/mL
4,C[C@@](CCc1cc(-c2ccccc2)on1)(C(=O)NO)S(C)(=O)=O,1 µg/mL
5,C[C@@](CCn1cc(-c2ccccc2)cn1)(C(=O)NO)S(C)(=O)=O,2 µg/mL
6,C[C@@](CCc1cc(-c2ccccc2)no1)(C(=O)NO)S(C)(=O)=O,2 µg/mL
7,COc1ccc(-c2cn(CC[C@](C)(C(=O)NO)S(C)(=O)=O)nn2)c(F)c1,4 µg/mL

# Tested on: Pseudomonas aeruginosa
# Test: Antibacterial activity against Pseudomonas aeruginosa
# Format: functional
# Details: not given
row,SMILES,MIC90
1,COc1ccc(-c2cc(CC[C@](C)(C(=O)NO)S(C)(=O)=O)on2)c(F)c1,4 µg/mL
2,C[C@@](CCc1cc(-c2ccccc2)on1)(C(=O)NO)S(C)(=O)=O,2 µg/mL
3,C[C@@](CCn1cc(-c2ccccc2)cn1)(C(=O)NO)S(C)(=O)=O,4 µg/mL
4,C[C@@](CCc1cc(-c2ccccc2)no1)(C(=O)NO)S(C)(=O)=O,2 µg/mL
5,COc1ccc(-c2cn(CC[C@](C)(C(=O)NO)S(C)(=O)=O)nn2)c(F)c1,4 µg/mL

# Tested on: Acinetobacter baumannii
# Test: Antibacterial activity against Acinetobacter baumannii
# Format: functional
# Details: not given
row,SMILES,MIC90
1,COc1ccc(-c2cc(CC[C@](C)(C(=O)NO)S(C)(=O)=O)on2)c(F)c1,32 µg/mL
2,C[C@@](CCc1cc(-c2ccccc2)on1)(C(=O)NO)S(C)(=O)=O,> 32 µg/mL
3,C[C@@](CCn1cc(-c2ccccc2)cn1)(C(=O)NO)S(C)(=O)=O,> 256 µg/mL
4,C[C@@](CCc1cc(-c2ccccc2)no1)(C(=O)NO)S(C)(=O)=O,> 32 µg/mL
5,COc1ccc(-c2cn(CC[C@](C)(C(=O)NO)S(C)(=O)=O)nn2)c(F)c1,> 32 µg/mL
